In the library only some 1.9% were active in any assay of this set; here they are far more common.
DAGLB inhibitor = DAGLB lipase inhibitors, primary screen, biochemical, fluorescence, HTS; HEK293T DAGLB membrane lysate, EnzChek fluorogenic substrate; inhibition, % at 5.17 µM; 340,000 compounds, 0.059% hits; in the data active = inhibition above about 34%
PLCg1 inh = PLC-gamma1 enzyme inhibitors, primary screen, biochemical, fluorescence, purified enzyme; 1-phosphatidylinositol 4,5-bisphosphate phosphodiesterase gamma-1 (Homo sapiens), P19174; fluorogenic substrate; inhibition, % at 12.2 µM; 370,000 compounds, 0.84% hits; in the data active = inhibition above about 9.5%
PLCb3 inh = human PLC-beta3 inhibitors, primary screen, biochemical, fluorescence; Purified PLC-beta3, fluorogenic substrate; inhibition, % at 12.2 µM; 370,000 compounds, 0.18% hits; in the data active = inhibition above about 11%
Target sequence (Q01970 whole entry, looked up): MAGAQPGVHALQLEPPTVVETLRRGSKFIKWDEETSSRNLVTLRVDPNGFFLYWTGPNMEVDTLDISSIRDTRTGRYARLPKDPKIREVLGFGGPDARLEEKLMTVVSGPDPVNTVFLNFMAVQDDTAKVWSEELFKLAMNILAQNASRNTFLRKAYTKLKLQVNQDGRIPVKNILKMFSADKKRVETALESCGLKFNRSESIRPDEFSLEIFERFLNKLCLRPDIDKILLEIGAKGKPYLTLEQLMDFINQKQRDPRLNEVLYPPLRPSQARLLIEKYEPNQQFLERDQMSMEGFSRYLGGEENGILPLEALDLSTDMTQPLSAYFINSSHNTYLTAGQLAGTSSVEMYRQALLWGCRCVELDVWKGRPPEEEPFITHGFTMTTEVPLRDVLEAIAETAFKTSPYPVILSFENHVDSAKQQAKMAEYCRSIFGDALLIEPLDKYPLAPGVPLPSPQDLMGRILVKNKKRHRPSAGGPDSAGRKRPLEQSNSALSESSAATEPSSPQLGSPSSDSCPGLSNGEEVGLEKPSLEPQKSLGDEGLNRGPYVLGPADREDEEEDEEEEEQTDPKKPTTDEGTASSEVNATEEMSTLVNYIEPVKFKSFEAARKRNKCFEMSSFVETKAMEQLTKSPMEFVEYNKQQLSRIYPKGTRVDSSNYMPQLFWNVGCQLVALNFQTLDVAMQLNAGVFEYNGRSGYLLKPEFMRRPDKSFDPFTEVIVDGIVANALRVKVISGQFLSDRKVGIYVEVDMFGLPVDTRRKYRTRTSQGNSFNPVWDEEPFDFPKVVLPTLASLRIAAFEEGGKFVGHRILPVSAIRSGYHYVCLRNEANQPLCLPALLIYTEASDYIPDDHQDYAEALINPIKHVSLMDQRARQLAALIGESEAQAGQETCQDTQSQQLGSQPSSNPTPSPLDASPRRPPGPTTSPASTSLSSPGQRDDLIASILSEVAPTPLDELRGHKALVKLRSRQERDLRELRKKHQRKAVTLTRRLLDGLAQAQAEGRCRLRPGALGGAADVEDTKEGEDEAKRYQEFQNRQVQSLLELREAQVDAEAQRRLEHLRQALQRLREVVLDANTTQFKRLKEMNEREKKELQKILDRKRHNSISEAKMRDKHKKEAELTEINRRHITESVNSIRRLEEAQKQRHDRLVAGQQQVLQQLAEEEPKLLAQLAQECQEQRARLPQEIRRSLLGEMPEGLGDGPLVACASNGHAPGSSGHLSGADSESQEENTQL
HGIII-sPLA2 inh = human group III sPLA2 inhibitors, primary screen, biochemical, QFRET, BODIPY PC-A2 liposome substrate; inhibition, % at 12.2 µM; Group 3 secretory phospholipase A2 (Homo sapiens), Q9NZ20; AID 743126, 2013; QFRET BODIPY PC-A2 liposome hydrolysis, fluorescence; 370,000 compounds, 0.56% hits;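 active = inhibition above mean plus 3 SD of compounds lying within the high and low control bounds, cut at about 19% in these data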
Tb MetRS inh = T. brucei MetRS inhibitors, primary screen, biochemical, luminescence | inhibition, % at 11.9 µM | purified T. brucei MetRS, ATP depletion, Kinase-Glo luminescence | AID 624268, 2012 | 360,000 compounds, 0.4% hits;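 active = inhibition above a per-plate cutoff of the control wells' mean inhibition plus 3 SD, cut at about 5.5% in these data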
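Test system: purified T. brucei MetRS enzyme. Also added: ATP, methionine and E. coli bulk tRNA substrates. Compound: 11.9 µM single point. Schedule: 15 min enzyme-compound preincubation, 2 h reaction, 10 min detection, 25 °C. Signal: luciferase luminescence of residual ATP, Kinase-Glo. Evaluation: percent inhibition versus plate control medians. Controls: DMSO wells, low control.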
Hits are given with their value.

`COc1ccc(-c2cc(-c3nnc(SCC(=O)Nc4cccc(Cl)c4C)n3N)[nH]n2)cc1` gave PLCg1 inh inactive, PLCb3 inh inactive and HGIII-sPLA2 inh inactive.
Screening CCCCCCn1cnc2c(c1=O)c1nc3ccccc3nc1n2/N=C/c1ccco1 returned DAGLB inhibitor inactive, PLCg1 inh inactive, PLCb3 inh inactive, HGIII-sPLA2 inh inactive and Tb MetRS inh inactive.
Screening CC1CCN(C(=O)CSc2nc3ncccc3[nH]2)CC1 returned DAGLB inhibitor inactive, PLCg1 inh inactive, PLCb3 inh inactive, HGIII-sPLA2 inh inactive and Tb MetRS inh inactive.
Screening O=C(CSc1nc2ccccc2n1CCc1ccccc1)c1ccc(O)c(O)c1 returned DAGLB inhibitor inactive, PLCg1 inh inactive, PLCb3 inh inactive, HGIII-sPLA2 inh 24 and Tb MetRS inh inactive.
CCC(=O)NC(=S)Nc1cccc(NC(=O)c2ccccc2C)c1 was read as DAGLB inhibitor inactive, PLCg1 inh inactive, PLCb3 inh inactive, HGIII-sPLA2 inh inactive and Tb MetRS inh inactive.
COC(=O)C1CN(Cc2ccc(OC)cc2)CCS(=O)(=O)N1Cc1ccc(Cl)cc1 (stereo not given) was read as PLCg1 inh inactive, PLCb3 inh inactive and HGIII-sPLA2 inh inactive.
Screening CCOC(=O)c1cnc2ccc(Br)cc2c1NCCO returned DAGLB inhibitor inactive, PLCg1 inh inactive, PLCb3 inh inactive, HGIII-sPLA2 inh inactive and Tb MetRS inh inactive.
For Cn1cc(CCOCc2ccccc2)c2ccccc21 the results were PLCg1 inh inactive, PLCb3 inh inactive and HGIII-sPLA2 inh inactive.
Screening Cn1cc(P(=S)(N2CCOCC2)N2CCOCC2)cc1P(=O)(N1CCOCC1)N1CCOCC1 returned DAGLB inhibitor inactive, PLCg1 inh 18, PLCb3 inh inactive, HGIII-sPLA2 inh inactive and Tb MetRS inh inactive.
For COc1ccc(S[C@]2(C(=O)N3CCCC3)CC(=O)N(c3ccsc3)[C@@H]2c2ccc(OC)cc2)cc1 the results were PLCg1 inh inactive, PLCb3 inh inactive and HGIII-sPLA2 inh inactive.
For O=C(Nc1nc(Cc2ccccc2)c(Cc2ccccc2)n1Cc1ccccc1)c1ccccc1 the results were PLCg1 inh inactive, PLCb3 inh inactive and HGIII-sPLA2 inh inactive.
Screening O=C(CCc1nc2ccccc2[nH]1)Nc1ccc2c(c1)OCO2 returned DAGLB inhibitor inactive, PLCg1 inh inactive, PLCb3 inh inactive, HGIII-sPLA2 inh inactive and Tb MetRS inh inactive.
O=C(Cc1ccccc1)Nc1nc(=O)c2ccccc2s1 was read as DAGLB inhibitor inactive, PLCg1 inh inactive, PLCb3 inh 12, HGIII-sPLA2 inh inactive and Tb MetRS inh inactive.
`N/C(=N\N=C\c1ccc(O)cc1)c1nonc1N` gave DAGLB inhibitor inactive, PLCg1 inh 11, PLCb3 inh inactive, HGIII-sPLA2 inh inactive and Tb MetRS inh inactive.
`CC1(C(=O)NC2CCCC2)CCC(=O)N1Cc1ccccc1` (stereo not given) gave DAGLB inhibitor inactive, PLCg1 inh inactive, PLCb3 inh inactive, HGIII-sPLA2 inh inactive and Tb MetRS inh inactive.
For O=C(/C=C/c1ccccc1)OCC(=O)N1CCCC1 the results were DAGLB inhibitor inactive, PLCg1 inh 11, PLCb3 inh inactive, HGIII-sPLA2 inh inactive and Tb MetRS inh inactive.
Nc1c(-c2ccccc2)c(CSc2nc3ccccc3[nH]2)nn1-c1ccc(Cl)cc1 was read as DAGLB inhibitor inactive, PLCg1 inh 12, PLCb3 inh inactive, HGIII-sPLA2 inh inactive and Tb MetRS inh inactive.
For O=C(NN=Cc1ccco1)c1cccnc1 the results were PLCg1 inh inactive, PLCb3 inh inactive and HGIII-sPLA2 inh inactive.
O=C(O)c1cccc(N2C(=O)/C(=C/c3ccc(SCc4ccc(Cl)cc4)o3)SC2=S)c1 was read as DAGLB inhibitor inactive, PLCg1 inh 32, PLCb3 inh inactive, HGIII-sPLA2 inh inactive and Tb MetRS inh inactive.
`O=C1CC(SC(=S)C2CCCC2=O)C(=O)N1` (stereo not given) gave DAGLB inhibitor inactive, PLCg1 inh 12, PLCb3 inh inactive, HGIII-sPLA2 inh inactive and Tb MetRS inh inactive.
Screening Cc1ccnc(SCc2cc(=O)c(OC(=O)c3ccc(C)c([N+](=O)[O-])c3)co2)n1 returned PLCg1 inh inactive, PLCb3 inh inactive and HGIII-sPLA2 inh inactive.
Screening FC(F)(F)COc1nc(N2CCOCC2)nc(N(c2ccccc2)c2ccccc2)n1 returned DAGLB inhibitor inactive, PLCg1 inh 13, PLCb3 inh inactive, HGIII-sPLA2 inh inactive and Tb MetRS inh inactive.
CCOC(=O)c1ccc(N2C(=O)c3n[nH]c(-c4ccco4)c3C2c2cccc([N+](=O)[O-])c2)cc1 (stereo not given) was read as DAGLB inhibitor inactive, PLCg1 inh 13, PLCb3 inh inactive, HGIII-sPLA2 inh inactive and Tb MetRS inh inactive.
For CCOC(=O)C1CCN(C(=O)CN2C(=O)C(CC)Oc3ccccc32)CC1 (stereo not given) the results were DAGLB inhibitor inactive, PLCg1 inh inactive, PLCb3 inh inactive, HGIII-sPLA2 inh inactive and Tb MetRS inh inactive.
For CCn1c(COc2ccc(C)cc2)nnc1SCc1cccc(C(F)(F)F)c1 the results were PLCg1 inh inactive, PLCb3 inh inactive and HGIII-sPLA2 inh inactive.
`Clc1nc(-c2ccccn2)nc2scc(-c3ccccc3)c12` gave DAGLB inhibitor inactive, PLCg1 inh inactive, PLCb3 inh inactive, HGIII-sPLA2 inh 21 and Tb MetRS inh inactive.
COCC(C)N1C(=O)Cc2c1nc(N)c1c(N)nc(N3CCN(c4ccccc4F)CC3)c(C#N)c21 (stereo not given) was read as DAGLB inhibitor inactive, PLCg1 inh inactive, PLCb3 inh inactive, HGIII-sPLA2 inh 25 and Tb MetRS inh inactive.
CCOC(=O)c1ccc(NS(=O)(=O)c2ccc3[nH]c(=O)[nH]c3c2)cc1 was read as DAGLB inhibitor inactive, PLCg1 inh 10, PLCb3 inh inactive, HGIII-sPLA2 inh inactive and Tb MetRS inh inactive.
For O=S(=O)(c1ccccc1)N(Cc1nc(-c2ccccc2)no1)C1CCCCC1 the results were DAGLB inhibitor inactive, PLCg1 inh 15, PLCb3 inh inactive, HGIII-sPLA2 inh inactive and Tb MetRS inh inactive.
For COc1ccc(-c2cc(C(F)F)n3ncc(C(=O)n4ccnc4C)c3n2)cc1 the results were DAGLB inhibitor inactive, PLCg1 inh inactive, PLCb3 inh inactive, HGIII-sPLA2 inh 25 and Tb MetRS inh inactive.
For O=C(O)Cc1c[nH]c2cccc(O)c12 the results were DAGLB inhibitor inactive, PLCg1 inh 25, PLCb3 inh inactive, HGIII-sPLA2 inh inactive and Tb MetRS inh inactive.
Screening Cc1ccccc1NC(=O)CSc1nc(N)c(C#N)c(-c2cccs2)c1C#N returned DAGLB inhibitor inactive, PLCg1 inh inactive, PLCb3 inh inactive, HGIII-sPLA2 inh inactive and Tb MetRS inh 8.1.
For COC(=O)Cn1cnc2c(NC(=O)c3ccccc3)ncnc21 the results were PLCg1 inh inactive, PLCb3 inh inactive and HGIII-sPLA2 inh inactive.

Assay outcomes from PubChem BioAssay.
